# High-throughput results: PubChem BioAssay, several laboratories
# An excerpt weighted towards active compounds, which were near 1.8% of everything screened.
# Apaf1 inhib: inhibitors of human Apaf-1 apoptosome, primary screen, biochemical, DEVD-Rh110 fluorescence, uHTS | reconstituted apoptosome caspase-3 activity | inhibition, % at 20 µM | 330,000 compounds, 0.71% hits; active means inhibition of at least 40% at 20 µM;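 further: plate controls were DMSO wells for no effect and DEVD-CHO caspase inhibitor wells for full effect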
#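 Assay system: Apoptosome proteins | Medium: pH 7.5 Hepes buffer with CHAPS, BSA, DTT | Also added: Cytochrome c and DEVD-Rh110 substrate | Times: 30 min plus 50 min, RT | Detection: Rhodamine 110 fluorescence at Ex 480/Em 540 nm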
# TDP2 inh: human TDP2 enzyme inhibitors, primary screen, biochemical, epi absorbance, recombinant enzyme | Tyrosyl-DNA phosphodiesterase 2 (Homo sapiens), O95551 | T5PNP hydrolysis, p-nitrophenol absorbance 415 nm | inhibition, % at 12.8 µM | 370,000 compounds, 0.34% hits;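 active means inhibition above the mean of all tested compounds plus 3 SD, set per campaign, cut at about 25% in these data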;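 further: 0% = DMSO with enzyme and 100% = buffer with substrate but no TDP2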
#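 Assay system: recombinant human TDP2 / Reagent: T5PNP substrate at 5 mM, a TopII-DNA adduct mimic / Measured by: epi absorbance from released p-nitrophenol / Evaluation: % inhibition relative to enzyme-containing and enzyme-free wells / Control set: enzyme-free and DMSO wells / Replicates: each compound tested once, singlicate / Schedule: enzyme reaction with compound for 2 h at 37 °C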
# GSTO1 counter: inhibitors of recombinant GSTO1, primary screen, counter-screen for RBBP9 inhibitor project, biochemical, fluorescence polarization; Glutathione S-transferase omega-1 (Homo sapiens), P78417; activity-based probe fluorescence polarization; inhibition, % at 5.96 µM; 300,000 compounds, 1.1% hits; AID 1974, 2009;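 active means inhibition above the campaign mean inhibition plus 3 SD, cut at about 35% in these data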;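 further: 0% = GSTO1-1 with DMSO and 100% = wells lacking GSTO1-1 enzyme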
# PAD4 FP inh: human PAD4 inhibitors, primary screen, biochemical, fluorescence polarization, 1536-well format; recombinant PAD4, RCA probe fluorescence polarization; inhibition, % at 6.36 µM; 330,000 compounds, 0.41% hits; AID 485272, 2010;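 active means percent inhibition above a cutoff equal to the mean of all tested compounds plus 3 SD, cut at about 15% in these data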;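 further: 0% = PAD4 with RCA probe and DMSO and 100% = probe without PAD4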
# Target sequence (Q9UM07 whole entry, looked up): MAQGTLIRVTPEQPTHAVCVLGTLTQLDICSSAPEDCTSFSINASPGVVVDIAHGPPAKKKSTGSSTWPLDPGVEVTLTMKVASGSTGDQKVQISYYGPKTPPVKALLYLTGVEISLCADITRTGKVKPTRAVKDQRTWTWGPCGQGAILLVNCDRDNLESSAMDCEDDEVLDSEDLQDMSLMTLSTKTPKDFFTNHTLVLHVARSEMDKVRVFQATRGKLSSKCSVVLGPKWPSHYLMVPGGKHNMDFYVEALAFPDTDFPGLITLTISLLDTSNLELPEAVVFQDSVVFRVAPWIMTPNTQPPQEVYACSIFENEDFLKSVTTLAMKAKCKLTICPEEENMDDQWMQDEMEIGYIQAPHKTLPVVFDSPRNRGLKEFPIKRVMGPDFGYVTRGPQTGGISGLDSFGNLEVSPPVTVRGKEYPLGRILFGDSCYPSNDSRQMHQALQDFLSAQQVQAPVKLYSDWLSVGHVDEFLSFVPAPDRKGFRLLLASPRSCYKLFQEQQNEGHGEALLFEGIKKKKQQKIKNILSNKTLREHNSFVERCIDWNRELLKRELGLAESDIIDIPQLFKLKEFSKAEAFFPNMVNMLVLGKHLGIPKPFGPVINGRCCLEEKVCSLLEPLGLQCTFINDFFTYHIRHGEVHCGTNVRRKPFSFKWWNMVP
# Fh CTSL1 inh: Fasciola hepatica cathepsin L1 inhibitors, primary screen, counter-screen for PFM18AAP inhibitor project, biochemical, QFRET, fluorogenic peptide substrate; recombinant F. hepatica cathepsin L1, Z-Leu-Arg-MCA fluorescence; inhibition, % at 5.96 µM; 300,000 compounds, 0.49% hits; AID 1906, 2009;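 active means inhibition above the mean of all tested compounds plus 3 SD, set per screening campaign, cut at about 17% in these data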;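 further: 0% = plate median of test compound wells and 100% = 1 µM Z-Phe-Ala-diazomethylketone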
# TDP2 confirm: human TDP2 enzyme inhibitors, retest, confirmation, biochemical, epi absorbance, recombinant enzyme | absorbance read-out | shares compounds with TDP2 inh | AID 743263, 2014 | inhibition, % at 12.8 µM | 1,100 compounds, 22% hits; in the data active means inhibition above about 25%;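 further: 0% = vehicle with enzyme and 100% = no enzyme buffer only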
# * hit, by the source's call; · = no result shown.
SMILES,Apaf1 inhib,TDP2 inh,GSTO1 counter,PAD4 FP inh,Fh CTSL1 inh,TDP2 confirm
COc1cc(N)c2ncccc2c1Br,·,76.2*,·,·,·,50.7*
COC(=O)[C@]12C[C@H](CC(=O)N3CCSCC3)C(=O)N(Cc3ccccc3)C1=C[C@H](C(C)C)O[C@@H]2C1CC1,·,-0.8,·,·,·,·
NS(=O)(=O)c1ccc(NC(=O)CSc2nnc(-c3cccs3)o2)cc1,·,-5.0,·,·,·,·
C#CCOCCOCCOCCNc1nc(N2CCN(C(=O)CCCCCCCCCCNC(=O)[C@H](CCCCN)n3cc(C[C@@H](C)CC)nn3)CC2)nc(N2CCN(C(=O)CCCCCCCCCCNC(=O)[C@H](CCCCN)n3cc(C[C@@H](C)CC)nn3)CC2)n1,·,·,-9.2,-0.1,3.7,·
Nc1ccccc1SCC(=O)Nc1ccc(N2CCOCC2)cc1,-0.8,28.4*,10.7,-8.3,2.2,7.0
O=S(=O)(Nc1c(S(=O)(=O)c2ccccc2)c2nc3ccccc3nc2n1C1CCCCC1)c1ccccc1,·,88.9*,48.9*,-7.9,-1.4,84.1*
O=C(c1cccnc1)N1CCN(Cc2ccc3ccccc3c2)CC1,1.3,30.6*,3.6,-1.2,3.1,-0.3
Cc1cc(N)ccc1-n1nc2ccccc2n1,-5.9,3.4,-3.7,-1.0,-0.7,·
COC(=O)[C@]12C[C@H](CC(=O)NCc3cccs3)C(=O)N(Cc3cccc4ccccc34)C1=C[C@H](C(C)C)O[C@@H]2C1CC1,·,-5.2,·,·,·,·
Cn1c(=S)[nH]c2sc3c(c2c1=O)CCC(C(C)(C)C)C3 (stereo not given),22.0,26.9*,-1.9,2.0,0.7,-3.2
CC(C)(C)c1ccc(C(=O)NCCCNC(=O)c2ccco2)cc1,7.2,27.6*,6.3,2.5,3.0,-8.7
N#CC1=C(N)Oc2n[nH]c(-c3cccnc3)c2C1c1cc(F)ccc1F (stereo not given),4.0,51.5*,11.0,2.4,2.9,-11.6
C[n+]1c(-c2ccccc2)cc2c(=Cc3ccc([N+](=O)[O-])cc3)c3ccccc3n21,·,37.0*,·,·,·,46.2*
CCC(Oc1ccccc1)C(=O)Nc1ccc(C)c(S(=O)(=O)N2CCOCC2)c1 (stereo not given),1.8,28.9*,-2.1,2.1,-2.9,4.8
Cc1ccc(C2=N/C(=C\N3CCCCC3)C(=O)O2)cc1,3.8,-0.4,4.7,-1.6,5.6,·
O=C(CN(c1ccc([N+](=O)[O-])cc1)S(=O)(=O)c1ccccc1)N1CCCCC1,7.0,3.1,-0.3,1.6,3.7,·
OCCC1CN(Cc2nc(-c3ccccc3)cs2)CCN1C1CCCC1 (stereo not given),-15.9,-12.2,4.2,-1.0,4.1,·
CC1(C)CC(=O)C=C(Nc2ccc(O)c(C(=O)O)c2)C1,-18.2,25.4*,22.8,-9.7,8.5,0.5
Cn1c(-c2ccc3c(c2)OCO3)cnc1NCc1ccccc1,12.5,-0.5,0.9,4.0,-2.5,·
COc1ccc(/C=N/NC(=O)c2nnn(-c3nonc3N)c2CN(C)c2ccccc2)cc1,14.5,26.9*,2.4,4.8,1.1,6.8
NC(=O)C1CCCN(CC(O)COCc2ccc(Cl)cc2)C1 (stereo not given),1.3,28.4*,4.4,3.1,0.4,2.0
Cc1ccc(C(=O)N/C(=C/c2ccco2)C(=O)NCC2CCCO2)cc1 (stereo not given),-13.6,2.8,6.0,1.6,9.1,·
Cc1ccc(OCCOc2cccc3ccc(C)nc23)c([N+](=O)[O-])c1,0.4,25.4*,-4.7,-6.4,0.7,10.2
N#CC1C(=O)Nc2cccnc21 (stereo not given),·,65.6*,·,·,·,2.8
CN1CCN(CC(=O)Nc2ccc(S(=O)(=O)N(C)C)cc2)CC1,2.1,33.5*,-1.0,1.9,-3.5,9.7
SMILES,Apaf1 inhib,TDP2 inh,GSTO1 counter,PAD4 FP inh,Fh CTSL1 inh,TDP2 confirm
COc1ccccc1CCn1cnc(-c2ccc(F)cc2F)c1CC(C)C,·,-11.0,·,·,·,·
CC(C)(C)n1nnnc1C(c1cccnc1)N1CCOCC1 (stereo not given),-17.0,26.5*,5.1,-0.4,-0.3,-3.7
Cc1ccc(Oc2nnc(-c3ccc(C)cc3)c3ccccc23)cc1,7.7,5.2,-2.9,-3.4,0.7,·
COc1cc(OC)c2ccc(=O)oc2c1C(CCN1CCCC(C)C1)c1ccc(N(C)C)cc1 (stereo not given),7.3,-6.5,7.2,-2.2,2.0,·
Cc1nc(NC(=O)COc2ccccc2)sc1C(=O)Nc1cccc(Cl)c1,13.6,27.2*,-5.9,-8.5,-0.7,-16.9
S=C(NCc1cccc(Cl)c1)OC1CCC12CCC(c1ccccc1)CC2 (stereo not given),·,13.1,·,·,·,·
C=C1CCC[C@]2(C)C[C@H]3OC(=O)C(CNCCN(CC)CC)[C@H]3CC12 (stereo not given in full),2.4,33.9*,-2.9,-6.8,-7.0,-4.1
COC(C[C@@H]1O[C@H]1[C@@H](O)[C@@H](C)OCc1ccccc1)OC,-6.9,2.2,·,·,·,·
CSc1ccc(/C=N/NC(=O)CNc2ccc3ccccc3c2)cc1,10.8,-6.9,-4.8,-2.2,2.4,·
Cc1ccc(S(=O)(=O)N/N=C/c2ccccc2F)cc1[N+](=O)[O-],-0.5,29.0*,6.5,-3.0,-2.5,8.3
CC(C)c1cccc(C(C)C)c1NC(=O)CNCC(O)c1ccccc1 (stereo not given),7.0,25.6*,-2.8,3.1,-2.9,0.4
C[n+]1c(-c2ccccc2)cc2c(=Cc3ccccc3)c3ccccc3n21,·,36.2*,·,·,·,46.8*
Nc1ccn([C@@H]2O[C@H](C(=O)N[C@H](Cc3ccccc3)C(=O)NCC(F)(F)F)[C@@H](O)[C@H]2O)c(=O)n1,·,-0.1,·,·,·,·
COc1cc(C2Nc3cccc4cccc(c34)N2)ccc1O,29.9,15.4,30.6,-5.5,-2.6,·
S=C(Nc1ccc2nsnc2c1)N1CCCCC1,·,75.9*,27.6,-10.2,-0.1,54.4*
CC(C=NN=C1C(=O)Nc2ccccc21)=Cc1ccccc1,·,-13.5,·,·,·,·
CC(=O)Nc1nc2ncccn2c1-c1ccc(C)cc1,·,-4.9,·,·,·,·
CN(C)c1ccc2nc3ccc(=O)cc-3sc2c1,·,30.9*,·,·,·,12.6
CN(C)c1ccc(C=c2c3cc(O)ccc3n3c2cc(-c2ccccc2)[n+]3C)cc1,·,23.1,·,·,·,·
CCN1CCN(CC(=O)Nc2cc3c(cc2C(C)=O)OCO3)CC1,-10.6,26.1*,-4.8,-1.4,8.8,11.8
C#CCOCCOCCOCCNc1nc(N2CCN(C(=O)[C@H]([C@@H](C)CC)n3cc([C@@H](N)CC(C)C)nn3)CC2)nc(N2CCN(C(=O)[C@H](Cc3ccc(O)cc3)n3cc([C@@H](N)CC(C)C)nn3)CC2)n1,-4.9,-4.8,4.8,3.2,10.7,·
O=C(O)Cc1c[nH]c2ccccc12,-2.7,-2.3,1.6,-2.1,4.5,·
CCCCOc1ccc(C(=O)NC2CCCCN(C(C)C)C2=O)cc1 (stereo not given),·,0.8,·,·,·,·
